Experimental data taken from ChEMBL document CHEMBL1629563, “Pharmacokinetic and safety evaluation of BILR 355, a second-generation nonnucleoside reverse transcriptase inhibitor, in healthy volunteers” (Antimicrob Agents Chemother, 2008).

What was measured:
Homo sapiens [1] = test: Toxicity in healthy human assessed as occurrence of migraine at 25 mg, po administered as single dose relative to control; format: organism-based; conditions: in vivo
Homo sapiens [2] = test: Toxicity in healthy human assessed as occurrence of migraine at 100 mg, po administered as single dose relative to control; format: organism-based; conditions: in vivo
Homo sapiens [3] = test: Toxicity in healthy human assessed as occurrence of maculopapular rash at 75 mg, po administered as single dose relative to control; format: organism-based; conditions: in vivo
Homo sapiens [4] = test: Toxicity in healthy human assessed as occurrence of constipation at 50 mg, po administered as single dose relative to control; format: organism-based; conditions: in vivo
[5] = Half life in healthy human at 87.5 mg, po administered as single dose coadministered with 100 mg of ritonavir; format: ADME, organism-based; conditions: in vivo
[6] = Apparent oral clearance in high fat fed healthy human at 50 mg, po administered as single dose coadministered with 100 mg of ritonavir; format: ADME, organism-based; conditions: in vivo
Outline: (§1)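 Fed cohort of 6 healthy men given an FDA-type high-fat breakfast (about 150, 250 and 500 to 600 cal from protein, carbohydrate and fat) 30 min before dosing. Ritonavir 100 mg given 10 h earlier and again with the single oral dose in PEG solution. Plasma sampled to 144 h, LC-MS/MS, noncompartmental analysis.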

[7] = Mean residence time in healthy human at 5 mg, po administered as single dose coadministered with 100 mg of ritonavir; format: ADME, organism-based; conditions: in vivo
[8] = Mean residence time in healthy human at 25 mg, po administered as single dose coadministered with 100 mg of ritonavir; format: ADME, organism-based; conditions: in vivo
[9] = Mean residence time in healthy human at 87.5 mg, po administered as single dose coadministered with 100 mg of ritonavir; format: ADME, organism-based; conditions: in vivo
[10] = Apparent volume of distribution at steady state in healthy human at 12.5 mg, po administered as single dose coadministered with 100 mg of ritonavir; format: ADME, organism-based; conditions: in vivo, read-out: Vss/F
Outline: (§2)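 Healthy male volunteers, fasted. Ritonavir 100 mg given 10 h before and again together with single oral BILR 355 in PEG solution. EDTA plasma sampled predose to 144 h. LC-MS/MS assay after protein precipitation. Noncompartmental analysis, AUC by linear up/log down trapezoidal rule; Vss = CL/F·(MRTp.o. − 1/Ka).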

[11] = Apparent volume of distribution at steady state in healthy human at 50 mg, po administered as single dose coadministered with 100 mg of ritonavir; format: ADME, organism-based; conditions: in vivo, read-out: Vss/F
Outline: (§3)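 Healthy male volunteers, fasted overnight, got one oral dose of BILR 355 in PEG solution with 200 ml water. Ritonavir 100 mg was given 10 h before and again with the dose. Plasma was sampled (EDTA) from predose to 144 h and assayed by validated LC-MS/MS. Cmax and Vz/F came from noncompartmental analysis. Vss/F = CL/F·(MRTp.o. − 1/Ka), with Ka from compartmental modelling.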

[12] = Apparent volume of distribution at steady state in healthy human at 87.5 mg, po administered as single dose coadministered with 100 mg of ritonavir; format: ADME, organism-based; conditions: in vivo, read-out: Vss/F; outline: as §3
[13] = Renal clearance in healthy human at 25 mg, po administered as single dose coadministered with 100 mg of ritonavir by high-pressure liquid chromatography-tandem mass spectrometry/mass spectrometry method; format: ADME, organism-based, Kidney; conditions: in vivo, read-out: CL_renal (converted)
[14] = Drug excretion in healthy human urine assessed as unchanged drug at 87.5 mg, po administered as single dose coadministered with 100 mg of ritonavir by high-pressure liquid chromatography-tandem mass spectrometry/mass spectrometry method; format: ADME, organism-based; conditions: read-out: Drug uptake
Outline: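 Ritonavir 100 mg was given 10 h before and with one oral dose of BILR 355 in PEG solution. Urine was collected by weight as predose blank, then 0-6, 6-24 and 24-72 h, stored at −20°C and assayed by LC-MS/MS. fe = unchanged drug excreted (Ae) as a percentage of dose. Line 50: high-fat breakfast 30 min before dosing.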

Homo sapiens [15] = test: Toxicity in healthy human assessed as occurrence of aphthous stomatitis at 62.5 mg, po administered as single dose coadministered with 100 mg of ritonavir; format: organism-based; conditions: in vivo
Homo sapiens [16] = test: Toxicity in healthy human assessed as occurrence of aphthous stomatitis at 75 mg, po administered as single dose coadministered with 100 mg of ritonavir; format: organism-based; conditions: in vivo
Homo sapiens [17] = test: Toxicity in healthy human assessed as occurrence of diarrhea at 62.5 mg, po administered as single dose coadministered with 100 mg of ritonavir; format: organism-based; conditions: in vivo
Homo sapiens [18] = test: Toxicity in high fat fed healthy human assessed as occurrence of diarrhea at 50 mg, po administered as single dose coadministered with 100 mg of ritonavir; format: organism-based; conditions: in vivo
Homo sapiens [19] = test: Toxicity in high fat fed healthy human assessed as occurrence of fatigue at 50 mg, po administered as single dose coadministered with 100 mg of ritonavir; format: organism-based; conditions: in vivo
[20] = Tmax in healthy human at 50 mg, po administered as single dose; format: ADME, organism-based; conditions: in vivo
[21] = Tmax in healthy human at 75 mg, po administered as single dose; format: ADME, organism-based; conditions: in vivo
Homo sapiens [22] = test: Ratio of Cmax in human at 50 mg, po in presence of 100 mg of ritonavir to Cmax in human at 50 mg, po; format: ADME, organism-based; conditions: in vivo
Homo sapiens [23] = test: Toxicity in healthy human assessed as occurrence of abdominal pain at 25 mg, po administered as single dose relative to control; format: organism-based, Abdomen; conditions: in vivo
[24] = Mean residence time in healthy human at 50 mg, po administered as single dose; format: ADME, organism-based; conditions: in vivo
[25] = Apparent volume of distribution in terminal phase in healthy human at 5 mg, po administered as single dose; format: ADME, organism-based; conditions: in vivo, read-out: Vz/F
Outline: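 Single fasting oral dose of BILR 355 in PEG solution with 200 ml tap water, given to healthy males. Standard breakfast came 60-90 min after the dose. EDTA plasma was sampled predose to 144 h, stored below −18°C and assayed by LC-MS/MS after protein precipitation. Noncompartmental analysis gave Vz/F. Vss/F = CL/F·(MRTp.o. − 1/Ka), with Ka from compartmental modelling.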

[26] = AUC (0 to infinity) in healthy human at 50 mg, po administered as single dose coadministered with 100 mg of ritonavir; format: ADME, organism-based; design: dose 50 mg, time infinity, route oral; conditions: plasma; outline: as §2
[27] = AUC (0 to last) in healthy human at 87.5 mg, po administered as single dose coadministered with 100 mg of ritonavir; format: ADME, organism-based; design: dose 87.5 mg, route oral, time 0 - last; conditions: plasma; outline: as §2
[28] = AUC (0 to last) in high fat fed healthy human at 50 mg, po administered as single dose coadministered with 100 mg of ritonavir; format: ADME, organism-based; design: dose 50 mg, route oral, time 0 - last; conditions: plasma; outline: as §1
[29] = Cmax in healthy human at 5 mg, po administered as single dose coadministered with 100 mg of ritonavir by high-pressure liquid chromatography-tandem mass spectrometry/mass spectrometry method; format: ADME, organism-based; design: dose 5 mg, route oral; conditions: in vivo; outline: as §3
[30] = Cmax in healthy human at 12.5 mg, po administered as single dose coadministered with 100 mg of ritonavir by high-pressure liquid chromatography-tandem mass spectrometry/mass spectrometry method; format: ADME, organism-based; design: dose 12.5 mg, route oral; conditions: in vivo; outline: as §3
Homo sapiens [31] = test: Toxicity in healthy human assessed as occurrence of fatigue at 5 mg, po administered as single dose relative to control; format: organism-based; conditions: in vivo
Homo sapiens [32] = test: Toxicity in healthy human assessed as occurrence of headache at 5 mg, po administered as single dose relative to control; format: organism-based; conditions: in vivo
Homo sapiens [33] = test: Toxicity in healthy human assessed as occurrence of nausea at 12.5 mg, po administered as single dose relative to control; format: organism-based; conditions: in vivo

half-life [5]: 9.61 h | CL/F [6]: 104 mL/min | MRT [7]: 24.8 h | MRT [8]: 18.1 h | MRT [9]: 14.6 h | Vd/F [10]: 153 L | Vd/F [11]: 125 L | Vd/F [12]: 112 L | CL renal [13]: 6.5 mL/min | dose excreted [14]: 5.96% | Tmax [20]: 0.667 h | Tmax [21]: 0.667 h | Ratio (Homo sapiens [22]): 2.9 | MRT [24]: 3.2 h | Vd/F [25]: 956 L | AUC(0-inf) [26]: 6800 ng·h/mL | AUC(0-t) [27]: 11700 ng·h/mL | AUC(0-t) [28]: 7970 ng·h/mL | Cmax [29]: 25.3 ng/mL | Cmax [30]: 74.1 ng/mL
Compound: CCN1c2ncc(CCOc3cc[n+]([O-])c4ccccc34)cc2C(=O)N(C)c2cccnc21 [BILR 355]
Activity (Homo sapiens [1]): 0% | Activity (Homo sapiens [2]): 0% | Activity (Homo sapiens [3]): 0% | Activity (Homo sapiens [4]): 0% | Activity (Homo sapiens [15]): 0% | Activity (Homo sapiens [16]): 0% | Activity (Homo sapiens [17]): 0% | Activity (Homo sapiens [18]): 0% | Activity (Homo sapiens [19]): 16.7% | Activity (Homo sapiens [23]): 16.7% | Activity (Homo sapiens [31]): 0% | Activity (Homo sapiens [32]): 0% | Activity (Homo sapiens [33]): 0%
